Assay results published in ChEMBL document CHEMBL4715911, “Quest for a potent antimalarial drug lead: Synthesis and evaluation of 6,7-dimethoxyquinazoline-2,4-diamines” (Bioorg Med Chem, 2021).

Experiments:
Plasmodium berghei [1] = experiment: Antimalarial activity against Plasmodium berghei NK65 infected in ICR mouse assessed as reduction in parasitemia at 66.3 mg/kg, po qd for 4 days by Diff-Quik staining based microscopic method (reference value: 0%); format: functional; settings: 96 h, time 4 day
Plasmodium berghei [2] = experiment: Antimalarial activity against Plasmodium berghei NK65 infected in ICR mouse assessed as animal mean survival days at 66.3 mg/kg, po qd for 4 days (reference value: 6.2 day); format: functional; settings: time 4 day
L6 = experiment: Cytotoxicity against rat L6 cells assessed as reduction in cell viability incubated for 70 hrs by resazurin dye based fluorescence assay; settings: L6, 70 h
Outline: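 L6 rat skeletal myoblasts seeded at 4000 cells/well in RPMI 1640 with 1% L-glutamine and 10% FBS. Eleven 3-fold drug dilutions (100 to 0.002 µg/mL) added 24 h after seeding, then 70 h incubation. Resazurin added for 2 h. Fluorescence read at ex 536/em 588 nm. IC50 from 4-parameter logistic fit, average of two independent determinations.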

[3] = Selectivity index, ratio of IC50 for cytotoxicity against rat L6 cells to IC50 for antimalarial activity against Plasmodium falciparum NF54; format: toxicity, cell-based; settings: read-out: Ratio IC50
Outline: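 SI calculated as L6 cytotoxicity IC50 divided by P. falciparum NF54 IC50, both measured in parallel in vitro assays.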

Plasmodium falciparum = experiment: Antimalarial activity against Plasmodium falciparum NF54 assessed as inhibition of parasite growth incubated for 48 hrs by [3H]hypoxanthine incorporation assay based liquid scintillation counting method; format: functional, organism-based
Outline: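 ³H-hypoxanthine incorporation against erythrocytic P. falciparum NF54 (drug-sensitive). Culture in hypoxanthine-free RPMI 1640 with HEPES, NaHCO3, neomycin and Albumax, on human A+ red cells at 2.5% hematocrit, 0.3% parasitemia. Eleven 3-fold dilutions spanning 100 to 0.002 µg/mL. 37 °C in 4% CO2/3% O2/93% N2. Label (0.5 µCi) added after 48 h, then a further 24 h. Scintillation counting. IC50 from 4-parameter logistic fit, average of two independent determinations.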

Plasmodium berghei [4] = experiment: Antimalarial activity against Plasmodium berghei NK65 infected in ICR mouse assessed as animal mean survival days at 58.4 mg/kg, po qd for 4 days (reference value: 6.2 day); format: functional; settings: time 4 day
Plasmodium berghei [5] = experiment: Antimalarial activity against Plasmodium berghei NK65 infected in ICR mouse assessed as reduction in parasitemia at 58.4 mg/kg, po qd for 4 days by Diff-Quik staining based microscopic method (reference value: 0%); format: functional; settings: 96 h, time 4 day
Plasmodium berghei [6] = experiment: Antimalarial activity against Plasmodium berghei NK65 infected in ICR mouse assessed as animal mean survival days at 50 mg/kg, po qd for 4 days (reference value: 6.2 +/- 0.5 day); format: functional; settings: time 4 day
Plasmodium berghei [7] = experiment: Antimalarial activity against Plasmodium berghei NK65 infected in ICR mouse assessed as parasitemia at 50 mg/kg, po qd for 4 days by Diff-Quik staining based microscopic method (reference value: 28.4 +/- 10.2%); format: functional; settings: time 4 day
Plasmodium berghei [8] = experiment: Antimalarial activity against Plasmodium berghei NK65 infected in ICR mouse assessed as reduction in parasitemia at 50 mg/kg, po qd for 4 days by Diff-Quik staining based microscopic method (reference value: 0%); format: functional; settings: 96 h, time 4 day
Plasmodium berghei [9] = experiment: Antimalarial activity against Plasmodium berghei NK65 infected in ICR mouse assessed as reduction in parasitemia at 58.2 mg/kg, po qd for 4 days by Diff-Quik staining based microscopic method (reference value: 0%); format: functional; settings: 96 h, time 4 day
Plasmodium berghei [10] = experiment: Antimalarial activity against Plasmodium berghei NK65 infected in ICR mouse assessed as animal mean survival days at 58.2 mg/kg, po qd for 4 days (reference value: 6.2 +/-0.5 day); format: functional; settings: time 4 day

| Compound | IC50 (L6) [µM] | selectivity ratio [3] | IC50 (Plasmodium falciparum) [µM] | further results |
| --- | --- | --- | --- | --- |
| COc1cc2nc(Nc3ccncc3)nc(NCc3cccnc3)c2cc1OC.Cl.Cl | – | – | – | inhibition in vivo at 66.3 mg/kg (Plasmodium berghei [1]): 27.1%; MSD (Plasmodium berghei [2]): 8.7 days |
| CCC(C)Nc1nc(Nc2ccncc2)nc2cc(OC)c(OC)cc12 (stereo unspecified) | 47.7 | 16800 | 0.00283 | – |
| CCCCNc1nc(Nc2cccnc2)nc2cc(OC)c(OC)cc12 | 150 | 5900 | 0.0254 | – |
| COc1cc2nc(Nc3ccncc3)nc(NC(C)c3ccccc3)c2cc1OC (stereo unspecified) | 62.7 | 156000 | 0.0004 | – |
| COc1cc2nc(N3CCCC3)nc(NC(C)C)c2cc1OC | 12.5 | 3430 | – | – |
| CCCCCCCCNc1nc(Nc2ccncc2)nc2cc(OC)c(OC)cc12 | 1.76 | 241 | 0.0073 | – |
| CCNc1nc(Nc2ccncc2)nc2cc(OC)c(OC)cc12.Cl | – | – | – | MSD (Plasmodium berghei [4]): 7 days; inhibition in vivo at 58.4 mg/kg (Plasmodium berghei [5]): 1% |
| CCCCNc1nc(NCCCC)c2cc(OC)c(OC)cc2n1 | 3.67 | 1750 | 0.0021 | – |
| COc1cc2nc(N3CCCC3)nc(Nc3ccccc3C)c2cc1OC | 8.46 | 257 | 0.0329 | MSD (Plasmodium berghei [6]): 6.8 days; Activity (Plasmodium berghei [7]): 23.4%; inhibition in vivo at 50 mg/kg (Plasmodium berghei [8]): 26.8% |
| CCNc1nc(Nc2cccnc2)nc2cc(OC)c(OC)cc12 | 112 | 18200 | 0.00614 | – |
| CCNc1nc(OC)nc2cc(OC)c(OC)cc12 | 67.3 | 1.9 | 34.8 | – |
| COc1cc2nc(Nc3ccncc3)nc(Nc3ccccc3C)c2cc1OC | 213 | 4350 | 0.049 | – |
| CCCCCCCCNc1nc(N2CCCC2)nc2cc(OC)c(OC)cc12 | 1.48 | 1060 | 0.0014 | – |
| COc1cc2nc(N3CCCC3)nc(N3CCCC3)c2cc1OC | 3.96 | 3.8 | 1.04 | – |
| CCCCNc1nc(NC(C)C)c2cc(OC)c(OC)cc2n1 | 5.31 | 1690 | 0.00314 | – |
| CCCCNc1ncnc2cc(OC)c(OC)cc12 | 73.6 | 15.6 | 4.71 | – |
| CCNc1nc(NCCc2ccccc2)nc2cc(OC)c(OC)cc12 | 1.68 | 99 | 0.017 | – |
| CCCCNc1nc(Nc2ccncc2)nc2cc(OC)c(OC)cc12 | 105 | – | 0.00567 | – |
| CCCCNc1nc(NCCCC)c2ccccc2n1 | 3.01 | 25.6 | 0.121 | – |
| CCCCNc1nc(NCc2cccnc2)nc2cc(OC)c(OC)cc12 | 11.1 | 5120 | 0.00217 | – |
| COc1cc2nc(N3CCCC3)nc(NCc3cccnc3)c2cc1OC | 27.3 | 2000 | 0.0136 | – |
| CCC(CC)Nc1nc(Nc2ccncc2)nc2cc(OC)c(OC)cc12 | 110 | 2130 | 0.0518 | – |
| CCCCNc1nc(NCc2ccccn2)nc2cc(OC)c(OC)cc12 | 10.6 | 1000 | 0.0109 | – |

| Compound | IC50 (L6) [µM] | selectivity ratio [3] | IC50 (Plasmodium falciparum) [µM] | further results |
| --- | --- | --- | --- | --- |
| CCCCNc1nc(NCC)c2cc(OC)c(OC)cc2n1 | 5.29 | 230 | 0.023 | – |
| COc1cc2nc(N3CCCC3)nc(NCc3ccccc3)c2cc1OC | 9.49 | 1900 | 0.00549 | – |
| COc1cc2nc(N3CCCC3)nc(NC(C)CCc3ccccc3)c2cc1OC (stereo unspecified) | 4.48 | 613 | 0.0073 | – |
| COc1cc2nc(Nc3ccncc3)nc(Nc3ccccc3C(F)(F)F)c2cc1OC | 138 | 6100 | 0.0226 | – |
| COc1cc2nc(Nc3ccncc3)nc(NC(C)C)c2cc1OC.Cl.Cl | – | – | – | inhibition in vivo at 58.2 mg/kg (Plasmodium berghei [9]): 39.5%; MSD (Plasmodium berghei [10]): 8.3 days |
| CCCCNc1nc(NCCCOCC)nc2cc(OC)c(OC)cc12 | 4.46 | 161 | 0.0276 | – |
| CCCCNc1nc(N2CCCC2)nc2cc(OC)c(OC)cc12 | 61.8 | – | 0.0018 | MSD (Plasmodium berghei [6]): 6.6 days; Activity (Plasmodium berghei [7]): 10.8%; inhibition in vivo at 50 mg/kg (Plasmodium berghei [8]): 60% |
| CCCCNc1nc(NCc2ccncc2)nc2cc(OC)c(OC)cc12 | 11 | 1360 | 0.00816 | – |
| CCCCCCCCNc1nc(Nc2ccncc2)nc2cc(OC)c(OC)cc12.Cl | – | – | – | MSD (Plasmodium berghei [4]): 7.3 days; inhibition in vivo at 58.4 mg/kg (Plasmodium berghei [5]): 54.8% |
| COc1cc2nc(Nc3ccncc3)nc(NCc3ccncc3)c2cc1OC.Cl.Cl | – | – | – | inhibition in vivo at 66.3 mg/kg (Plasmodium berghei [1]): 29.4%; MSD (Plasmodium berghei [2]): 7.7 days |
| CCNc1nc(Cl)nc2cc(OC)c(OC)cc12 | 52.6 | 3.33 | 15.8 | – |
| COc1cc2nc(Nc3cccnc3)nc(Nc3ccccc3C)c2cc1OC | 170 | 8250 | 0.0206 | – |
| CCNc1nc(NCc2ccccc2)nc2cc(OC)c(OC)cc12 | 5.44 | 367 | 0.0148 | – |
| COc1cc2nc(Nc3ccncc3)nc(NCc3ccncc3)c2cc1OC | 138 | 4470 | 0.0309 | – |
| COc1cc2nc(N3CCCC3)nc(N)c2cc1OC | 28.2 | 17 | 1.66 | – |
| COc1cc2nc(Nc3cccnc3)nc(NC(C)C)c2cc1OC | 249 | 16900 | 0.0147 | – |
| COc1cc2nc(Nc3ccncc3)nc(NCc3cccnc3)c2cc1OC | 138 | 10700 | 0.0128 | – |
| CCC(CC)Nc1nc(Nc2cccnc2)nc2cc(OC)c(OC)cc12 | 155 | 8190 | 0.019 | – |
| COc1cc2nc(N3CCC(C(N)=O)CC3)nc(NCc3ccccc3)c2cc1OC | 4.98 | 27.7 | 0.18 | – |
| COc1cc2nc(N3CCCC3)nc(NC(C)c3ccccc3)c2cc1OC (stereo unspecified) | 4.81 | 481 | 0.01 | MSD (Plasmodium berghei [6]): 19.8 days; Activity (Plasmodium berghei [7]): 2.5%; inhibition in vivo at 50 mg/kg (Plasmodium berghei [8]): 90.4% |
| COc1cc2nc(Nc3ccncc3)nc(NC(C)C)c2cc1OC | 81.4 | 28000 | 0.0029 | – |
| CCNc1nc(Nc2ccncc2)nc2cc(OC)c(OC)cc12 | 55.1 | 17900 | 0.00307 | – |
